Measurements of several laboratories.
Lines come from different studies, so protocols differ.
Target: Prostaglandin G/H synthase 2 (PTGS2, Homo sapiens, UniProt P35354)
Read-out: enzyme activity
Action: inhibitor
One construct used (P35354 18-604): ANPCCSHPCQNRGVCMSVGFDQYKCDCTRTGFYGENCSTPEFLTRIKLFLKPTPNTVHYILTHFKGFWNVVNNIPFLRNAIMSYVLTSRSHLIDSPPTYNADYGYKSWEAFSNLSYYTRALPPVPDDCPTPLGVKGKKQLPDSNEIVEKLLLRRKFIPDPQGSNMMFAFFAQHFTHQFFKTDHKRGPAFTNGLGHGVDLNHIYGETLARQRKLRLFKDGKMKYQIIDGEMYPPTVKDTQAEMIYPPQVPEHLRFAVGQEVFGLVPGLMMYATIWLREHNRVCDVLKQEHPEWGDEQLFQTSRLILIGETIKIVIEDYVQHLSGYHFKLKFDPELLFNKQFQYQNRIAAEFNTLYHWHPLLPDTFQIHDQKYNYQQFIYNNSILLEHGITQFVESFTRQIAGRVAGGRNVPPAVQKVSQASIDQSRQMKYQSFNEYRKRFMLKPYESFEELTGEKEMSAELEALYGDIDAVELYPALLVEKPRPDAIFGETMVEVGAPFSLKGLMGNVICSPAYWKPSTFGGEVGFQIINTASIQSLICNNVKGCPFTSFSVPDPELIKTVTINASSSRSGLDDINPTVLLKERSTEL

With `O=C(Nc1ccc(-c2ccccc2)cc1)c1cnn(-c2ccc([N+](=O)[O-])cc2)c1C(F)(F)F` the IC50 was 6 µM.
The IC50 of `Cc1ccc(S(=O)(=O)NNc2ccc([N+](=O)[O-])cc2[N+](=O)[O-])cc1` is reported as 4.74 µM.
With `Cc1ccc(S(=O)(=O)NNC(=O)COC(=O)c2ccccc2Nc2cccc(C(F)(F)F)c2)cc1` the IC50 was 9 µM.
For `Cc1ccc(S(=O)(=O)[N](Nc2ccc([N+](=O)[O-])cc2[N+](=O)[O-])[Sn]([Cl])[Cl])cc1`, the IC50 was 2.74 µM.
`CC(=NNC(=O)c1cc(-c2ccccc2)n(-c2ccc(S(N)(=O)=O)cc2)n1)c1ccc(C)cc1` has an IC50 of 1.34 µM.
The IC50 of `COc1cc(NC(=O)c2cnn(-c3ccc([N+](=O)[O-])cc3)c2C(F)(F)F)cc(OC)c1` is reported as 5.78 µM.
The IC50 of `NS(=O)(=O)c1ccc(-n2nc(C(=O)NN=Cc3cccnc3)cc2-c2ccccc2)cc1` is reported as 3.93 µM.
`O=C(COC(=O)c1ccccc1Nc1cccc(C(F)(F)F)c1)Nc1ccc(F)cc1` gave an IC50 of 58 µM.
